This is one part of a sample in which hits are shown more often than they occur.
UPR CHOP act: apoptotic UPR (CHOP) activation; CHO-CHOP luciferase reporter, luminescence; percent of tunicamycin response over DMSO baseline; activation, % at 10 µM; 330,000 tested, 0.34% active; AID 449763;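 active = at 10 µM dose, activation of 40% or more, normalized to positive control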;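 also: 100% = tunicamycin at 10 µg/mL and 0% = DMSO alone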
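Assay system: CHO cells with stable CHOP pathway luciferase reporter; Buffer or medium: F12 plus 10% serum; Times: 16-18 h cell attachment, then 6 h compound exposure, 37 °C; Signal: luciferase luminescence; Read-out basis: percent activation relative to tunicamycin control; Control set: tunicamycin high control, DMSO low control.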
CHOP inhibitor: inhibitors of CHOP induction in ER stress response. CHO-K1 CHOP-promoter luciferase, tunicamycin-induced, 15-18 h. inhibition, % at 10 µM. 220,000 tested, 3.8% active;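 active = compounds that reduced the stress-induced luciferase reporter signal by more than about 70% of percent inhibition, limit read from the data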;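 also: 0% = tunicamycin plus vehicle and 100% = wells without tunicamycin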
PvdQ acylase: P. aeruginosa PvdQ acylase inhibition. 340,000 tested, 0.063% active. purified PvdQ acylase, fluorescence plate reader. AID 488965. inhibition, % at 10 µM; in the data active = inhibition above about 30%, passing the limit was not always enough;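 also: 0% = vehicle neutral wells and 100% = reference inhibitor wells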
XBP1 UPR activ: activators of adaptive arm of unfolded protein response (XBP1). CHO-XBP1 luciferase reporter, IRE1-XBP1 UPR activation, luminescence; percent of tunicamycin response, DMSO as zero. activation, % at 20 µM. 330,000 tested, 0.33% active. AID 463104;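 active = versus positive control, 20 µM dose yields 30% or more activation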;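 also: 100% = tunicamycin at 10 µg/mL and 0% = DMSO only wells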
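Material: CHO cell line with stable XBP1 luciferase reporter; schedule: 16-18 h cell attachment at 37 °C, then 6 h compound exposure; signal: glow luminescence from Steady-Glo reagent; medium: serum-containing F12 medium, 10% FBS; benchmarks: tunicamycin 10 µg/mL and vehicle-only wells; read-out: percent activation relative to tunicamycin reference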
An asterisk follows results filed as active; x = no result shown.

SMILES	UPR CHOP act	CHOP inhibitor	PvdQ acylase	XBP1 UPR activ
Cc1ccc(Nc2c(-c3ccccn3)nc3cccc(C)n23)cc1	21	94*	-3	17
COC(=O)[C@@]1(Cc2ccc(OC)cc2)[C@@H]2C(=CC(=O)[C@H]2CC(=O)C(=O)N(C)C)CN1C(=O)c1ccccc1	-1	22	x	-3
O=C(Cn1nnc2ccccc2c1=O)NCCc1ccc(F)cc1	-1	1	x	2
O=C(Nc1ccc(S(=O)(=O)NCc2ccccc2)cc1)Nc1ccc2c(c1)OCO2	2	84*	-3	0
NNc1nc2c(-c3ccc(Cl)cc3)nnn2c2ccccc12	8	91*	6	1
O=C(COC(=O)C1COc2ccccc2O1)Nc1cccc(S(=O)(=O)N2CCCCC2)c1 (stereo not given)	3	36	7	-3
Cc1nc(SCC(=O)N2CCN(C(=O)c3cccs3)CC2)c2c(C)c(C)sc2n1	0	x	-13	0
O=C(Nn1c(-c2ccc(F)cc2)nc2ccccc2c1=O)C1CCCCC1	-2	0	12	1
O=C(Nc1cccc(Cl)c1)Nc1nnc(CC2=CCCCC2)s1	0	93*	-12	7
COc1ccc(S(=O)(=O)NCCN2CCOCC2)c(C)c1C	2	x	-12	-4
S=C(NCCCN1CCOCC1)N1CCN(c2nc(-c3ccc(Cl)cc3)cs2)CC1	7	88*	-3	28
O=C1CC(c2ccc(O)c(O)c2)Oc2c1ccc(O)c2O (stereo not given)	3	-18	-14	1
FC(F)(F)c1cccc(N2CCN(C(=S)NC3CCCCC3)CC2)c1	-1	61	-6	0
CCOC(=O)N1CCN(c2cc(=O)n(-c3cccc(C)c3)c(=O)[nH]2)CC1	-2	3	-20	1
Cc1ccc(C)c(NC(=O)Cn2ccn(-c3ccc4c(c3)OCO4)c(=O)c2=O)c1	0	x	-15	1
COc1ccc(-c2cc(C(F)(F)F)nc(NC3CCCC3)n2)cc1OC	2	73*	4	7
O=C(COc1ccc(Cl)c(Cl)c1)NN1C(=O)C2C(C1=O)C1C=CC2C12CC2 (stereo not given)	1	21	-5	-1
COc1cc(C=C(c2nc3ccccc3s2)c2nc3ccccc3s2)ccc1O	2	74*	-6	1
CC1O[C@@H]2O[C@](O[C@H](C)CC[C@@H](C)O)(c3ccccc3)O[C@@H]2C[C@H]1O (stereo not given in full)	-1	x	4	-2
O=C(Cn1ncc(Cl)c(Cl)c1=O)c1ccc(Cl)cc1	x	102*	-6	x
O=[N+]([O-])c1cccnc1NCCNc1ncc(C(F)(F)F)cc1Cl	6	75*	6	3
Cc1cccc2sc(NC(=O)C3CCCN(S(=O)(=O)c4cccc5nonc45)C3)nc12 (stereo not given)	0	81*	0	-4
O=C(CN1C(=O)c2ccccc2S1(=O)=O)c1ccc(F)cc1	-7	38	-8	-10
O=C(O)CCc1nc(-c2ccc(Cl)cc2)no1	1	8	36*	0
CN(CC(=O)Nc1ccc(N2CCOCC2)cc1)C(=O)c1ccc(CS(C)(=O)=O)cc1	0	x	2	-3
SMILES	UPR CHOP act	CHOP inhibitor	PvdQ acylase	XBP1 UPR activ
Nn1c(SCC(=O)NCCC2=CCCCC2)nnc1C(F)(F)F	0	-14	-9	1
Oc1ccc(-c2nccc(-c3ccc(Cl)cc3)n2)cc1	4	39	-6	2
COCCn1c(-c2ccc(OC(F)(F)C(F)C(F)(F)F)cc2)nc2c1c(=O)[nH]c(=O)n2CC(C)C (stereo not given)	-2	73*	-11	-2
CCOC(=O)c1sc(Nc2cccc(Cl)c2)nc1C	4	-15	22	3
CCN(CC)CCOc1ncnc2c1oc1ccccc12	0	4	-10	0
Cc1c(N=C2N=C(NC(=O)Nc3ccc(Cl)cc3)c3ccccc32)c(=O)n(-c2ccccc2)n1C	3	92*	-6	25
Oc1ccc(/C=N/n2c3ccccc3c3ccccc32)cc1	1	91*	-10	-3
CCOc1ccc(OCCC(=O)Nc2ccc(F)cc2C)cc1	1	19	-7	2
O=C(CSc1nc(C2CC2)nc2ccccc12)N1CCc2ccccc2C1	0	74*	x	-1
Cn1c2ccccc2c(=O)c2c(=O)n(Cc3ccco3)c(-c3ccc(C(C)(C)C)cc3)nc21	3	89*	x	0
CCOC(=O)C1=C(C)Nc2nc3ccccc3n2C1c1ccccc1 (stereo not given)	3	78*	0	2
Cc1ccnc(NC(=O)c2ccc3[nH]c(=O)c(=O)[nH]c3c2)c1	1	x	-12	-5
Cc1sc2nc(CSc3ccccc3)nc(N3CCOCC3)c2c1C	-2	72*	6	3
CC(=O)Nc1sc(N/N=C\c2ccccc2)nc1-c1cccs1	0	1	-14	-2
CCNc1nc(Oc2ccc(OC)cc2)cc(C(F)(F)F)n1	-2	65	3	-4
CCOC(=O)c1c(C)[nH]c(C(=O)OCCOc2ccccc2C)c1C	x	74*	-5	x
Cc1nn(Cc2ccc(Cl)c(Cl)c2)c(C)c1NC(=O)c1cc(CC(C)C)on1	6	93*	-4	1
Cc1nc(SC(C(N)=O)c2ccccc2)c(C#N)c(C)c1C (stereo not given)	1	-2	x	-4
COc1cc2[nH]c(=O)n(CCC(=O)N3CCN(Cc4ccccc4)CC3)c(=O)c2cc1OC	-1	-12	-8	-2
Cc1ccc(N(Cc2cc(=O)[nH]c3ccccc23)C(=O)c2ccco2)cc1	-1	72*	-1	1
CC1=Nn2c(nnc2-c2cc(-c3ccccc3)n[nH]2)SC1	-1	10	-19	-2
COc1ccc(-c2nc(CS(=O)CC(=O)NCc3ccc(F)cc3)c(C)o2)cc1 (stereo not given)	-1	x	-1	-1
O=C(Nc1ccc(CN2CCS(=O)(=O)CC2)cc1)c1ccc(Cl)cc1	1	-4	-8	0
Cc1nn(CC(=O)NCCCN2CCC(N3CCCCC3)CC2)c(=O)c2cc(-c3ccccc3)nn12	1	x	1	2
CCCCn1c(=N)n(CC(O)COc2ccccc2)c2ccccc21 (stereo not given)	2	-3	-9	-2
SMILES	UPR CHOP act	CHOP inhibitor	PvdQ acylase	XBP1 UPR activ
O=C(/C=C/c1ccc(Br)cc1)c1ccco1	3	-67	56*	4
CCOc1ccc(NC(=O)Nc2cc(OCC(F)(F)F)cc(OCC(F)(F)F)c2)cc1	12	73*	7	-1
Cc1ccc(S(=O)(=O)N(CC(=O)Nc2ccc(Cl)c([N+](=O)[O-])c2)C2CCCCC2)cc1	3	73*	12	-2
COc1ccccc1-c1sc2cc3c(cc2c1C#Cc1cncn1C)OCO3	4	x	5	3
Cc1ccc(S(=O)(=O)Nc2cc3c(C(=O)Nc4ccccc4)c(C)oc3c3ccccc23)cc1	-3	13	-9	-4
CC(C)CC(COCc1cccc(Cl)c1)N1CCN(C(=O)c2ccc(C(F)(F)F)cc2)CCC1=O (stereo not given)	0	77*	-15	-2
COc1ccc2[nH]c(N=Nc3ccccc3C)c(O)c2c1	6	42	-8	4
